Calls of active or inactive are those of the source. No cut-off for these calls is given here.
Key:
Lolium multiflorum [1] = assay: Phytotoxicity against Lolium multiflorum (Italian ryegrass) assessed as inhibition of seed germination after 48 hr; assay type: functional
In short: (§1)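 Seeds of uniform size on Whatman No.1 filter paper in 85 mm Petri dishes, wetted with 8 or 10 mL deionized water or test solution (MeOH < 1%); controls got matching water/methanol. Sealed, incubated at 28 °C in the dark, scored at 48 h intervals; germination = 1 mm radicle extrusion. Three replicates.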

Trifolium pratense [2] = assay: Phytotoxicity against Trifolium pratense (red clover) assessed as inhibition of root development during seeding stage after 120 hr; assay type: functional, organism-based; conditions: read-out: I50
In short: (§2)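 Petri-dish seedling assay on filter paper wetted with test solution (MeOH < 1%), 28 °C in the dark. Coleoptile/hypocotyl and root lengths of all germinated seeds measured after 120 h, then plants dried to constant weight at 40 °C. Three replicates; 50% inhibitory concentrations by Probit analysis of percent inhibition versus concentration.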

[3] = tested on: Radical scavenging activity; assay: Antioxidant activity assessed as DPPH free radical scavenging activity after 30 min by TLC autographic assay; assay type: functional; conditions: in the assay text read “spectrophotometric assay” for “TLC autographic assay”; read-out: I50
[4] = Antioxidant activity assessed as inhibition of bleaching of water soluble crocin measured every 5 min by spectrophotometric analysis; assay type: functional
In short: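 Aqueous mixture of 10 µM crocin, 1 mM t-BuOOH and 0.5 M t-BuOH with serial dilutions of test compound, placed under UV254 light; crocin bleaching (absorbance decrease) and fluorescence emission at 440 and 470 nm followed every 5 min. Three experiments, mean ± SEM.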

Lactuca sativa [5] = assay: Phytotoxicity against Lactuca sativa (lettuce) assessed as inhibition of shoot development during seeding stage after 120 hr; assay type: functional, organism-based; conditions: read-out: I50; in short: as §2
Physalis ixocarpa [6] = assay: Phytotoxicity against Physalis ixocarpa assessed as inhibition of seed germination after 48 hr; assay type: functional; in short: as §1
Lolium multiflorum [7] = assay: Phytotoxicity against Lolium multiflorum (Italian ryegrass) assessed as inhibition of root development during seeding stage after 120 hr; assay type: functional, organism-based; conditions: read-out: I50; in short: as §2
Physalis ixocarpa [8] = assay: Phytotoxicity against Physalis ixocarpa assessed as inhibition of shoot development during seeding stage after 120 hr; assay type: functional, organism-based; conditions: for IC50: read-out: I50; in short: as §2
Spinacia oleracea [9] = assay: Inhibition of ATP synthesis in Spinacia oleracea (spinach) chloroplasts; assay type: functional
In short: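 Spinach thylakoids in 100 mM sorbitol, 5 mM MgCl2, 10 mM KCl, 1 mM Na+-tricine, pH 8, with 50 µM methyl viologen as Hill-reaction electron acceptor. Illuminated at 20 °C through 1% CuSO4 filter. ATP synthesis measured titrimetrically.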

Lactuca sativa [10] = assay: Phytotoxicity against Lactuca sativa (lettuce) assessed as inhibition of seed germination after 48 hr; assay type: functional; in short: as §1
Lolium multiflorum [11] = assay: Phytotoxicity against Lolium multiflorum (Italian ryegrass) assessed as inhibition of seed respiration during germination after 72 hr; assay type: functional, organism-based; conditions: read-out: I50
In short: (§3)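 Oxygen uptake of germinating seeds measured polarographically with a Clark-type electrode at 25 °C in a nonilluminated cell over 5 and 10 min, at several compound concentrations. Expressed as percent of control (100%). Three experiments; RI50 from Probit analysis.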

Spinacia oleracea [12] = assay: Inhibition of H+ uptake in Spinacia oleracea (spinach) chloroplasts; assay type: functional; conditions: for IC50: read-out: I50
In short: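 Spinach thylakoids (from isolated chloroplasts, in sorbitol/tricine/MgCl2/NaCl buffer, pH 7.8) in 100 mM sorbitol, 5 mM MgCl2, 10 mM KCl, 1 mM Na+-tricine, pH 8, with 50 µM methyl viologen. Illuminated at 20 °C through 1% CuSO4 filter. H+ uptake recorded as pH rise from 8.0 to 8.1 with combination microelectrode on expanded scale.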

Physalis ixocarpa [13] = assay: Phytotoxicity against Physalis ixocarpa assessed as inhibition of seed respiration during germination after 72 hr; assay type: functional, organism-based; conditions: read-out: I50; in short: as §3
Trifolium pratense [14] = assay: Phytotoxicity against Trifolium pratense (red clover) assessed as inhibition of seed respiration during germination after 72 hr; assay type: functional, organism-based; conditions: read-out: I50; in short: as §3
Trifolium pratense [15] = assay: Phytotoxicity against Trifolium pratense (red clover) assessed as inhibition of shoot development during seeding stage after 120 hr; assay type: functional, organism-based; conditions: read-out: I50; in short: as §2
Trifolium pratense [16] = assay: Phytotoxicity against Trifolium pratense (red clover) assessed as inhibition of seed germination after 48 hr; assay type: functional; in short: as §1
Lactuca sativa [17] = assay: Phytotoxicity against Lactuca sativa (lettuce) assessed as inhibition of root development during seeding stage after 120 hr; assay type: functional, organism-based; conditions: read-out: I50; in short: as §2
Lolium multiflorum [18] = assay: Phytotoxicity against Lolium multiflorum (Italian ryegrass) assessed as inhibition of shoot development during seeding stage after 120 hr; assay type: functional, organism-based; conditions: read-out: I50; in short: as §2
Lactuca sativa [19] = assay: Phytotoxicity against Lactuca sativa (lettuce) assessed as inhibition of seed respiration during germination after 72 hr; assay type: functional, organism-based; conditions: read-out: I50; in short: as §3
Phaseolus vulgaris = assay: Inhibition of mitochondrial respiration in Phaseolus vulgaris root mitochondria assessed as reduction of oxygen uptake; assay type: functional; conditions: read-out: I50
In short: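 Mitochondria from roots of 72 h dark-grown (28 °C) bean seedlings, Percoll-gradient purified, 0.3-0.5 mg protein (Bradford) per run; integrity checked with HCN. Compounds in 0.5% methanol added after a constant state 3 rate with […] was reached. O2 uptake by Clark electrode; control is mitochondria with 0.5% MeOH. Three experiments; I50 by Probit.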

Physalis ixocarpa [20] = assay: Phytotoxicity against Physalis ixocarpa assessed as inhibition of root development during seeding stage after 120 hr; assay type: functional, organism-based; conditions: for IC50: read-out: I50; in short: as §2
[21] = tested on: Lolium multiflorum (ryegrass); assay: Phytotoxicity against Lolium multiflorum (ryegrass) assessed as inhibition of seed germination at 500 uM after 48 hr
Lolium multiflorum [22] = assay: Increase of seed respiration during germination in Lolium multiflorum (Italian ryegrass)at 30 uM; assay type: functional, organism-based; in short: as §3
Physalis ixocarpa [23] = assay: Phytotoxicity against Physalis ixocarpa assessed as inhibition of seed respiration during germination after 24 hr; assay type: functional, organism-based; in short: as §3
Lolium multiflorum [24] = assay: Phytotoxicity against Lolium multiflorum (Italian ryegrass) assessed as inhibition of seed germination at 500 uM after 48 hr; assay type: functional; in short: as §1
Lolium multiflorum [25] = assay: Phytotoxicity against Lolium multiflorum (Italian ryegrass) assessed as inhibition of seed respiration during germination at 300 to 500 uM after 24 hr; assay type: functional, organism-based; in short: as §3
Trifolium pratense [26] = assay: Increase of shoot development during seeding stage in Trifolium pratense (red clover) at 200 uM after 120 hr; assay type: functional, organism-based; in short: as §2
Lolium multiflorum [27] = assay: Phytotoxicity against Lolium multiflorum (Italian ryegrass) assessed as inhibition of seed respiration during germination after 24 hr; assay type: functional, organism-based; in short: as §3
Trifolium pratense [28] = assay: Phytotoxicity against Trifolium pratense (red clover) assessed as inhibition of seed respiration during germination after 24 hr; assay type: functional, organism-based; in short: as §3
Lactuca sativa [29] = assay: Increase of root development during seeding stage in Lactuca sativa (lettuce) at 50 to 300 uM after 120 hr; assay type: functional, organism-based; in short: as §2
Trifolium pratense [30] = assay: Increase of root development during seeding stage in Trifolium pratense (red clover) at 50 to 300 uM after 120 hr; assay type: functional, organism-based; in short: as §2
Physalis ixocarpa [31] = assay: Increase of shoot development during seeding stage in Physalis ixocarpa up to 50 uM after 120 hr; assay type: functional, organism-based; in short: as §2
Lactuca sativa [32] = assay: Phytotoxicity against Lactuca sativa (lettuce) assessed as inhibition of seed respiration during germination after 24 hr; assay type: functional, organism-based; in short: as §3

Compound | IC50 (Spinacia oleracea [12]) [µM] | GI50 (Lolium multiflorum [1]) [µM] | IC50 (Trifolium pratense [2]) [µM] | IC50 (Lactuca sativa [5]) [µM] | GI50 (Physalis ixocarpa [6]) | IC50 (Lolium multiflorum [7]) [µM] | IC50 (Physalis ixocarpa [8]) [µM] | inhibition (Spinacia oleracea [9]) | GI50 (Lactuca sativa [10]) [µM] | IC50 (Lolium multiflorum [11]) [µM] | inhibition (Spinacia oleracea [12]) | IC50 (Physalis ixocarpa [13]) [µM] | IC50 (Trifolium pratense [14]) [µM] | IC50 (Trifolium pratense [15]) [µM] | GI50 (Trifolium pratense [16]) [µM] | IC50 (Lactuca sativa [17]) [µM] | IC50 (Lolium multiflorum [18]) [µM] | IC50 (Lactuca sativa [19]) [µM] | IC50 (Phaseolus vulgaris) [µM] | IC50 (Physalis ixocarpa [20]) [µM] | also measured
CC(=O)c1ccc2c(c1)CC(C1(C)CO1)O2 (centres undefined) [10,11-EPOXY TREMETONE] | 40.7 | 65.6 | 16.2 | 33 | 19.2 µM | 72.6 | 5.8 | Dose-dependent effect | 36.1 | 67.9 | Dose-dependent effect | 57.5 | 49.1 | 14.3 | 22.3 | 33.8 | 65.9 | 58 | 109 | 15.7 | IC50 [3]: 62.6 µM; inhibition [4]: Active
C=C(C)[C@H]1Cc2c(ccc(C(C)=O)c2O)O1 [4-HYDROXY TREMETONE] | 20.4 | 25.5 | 46.3 | 19 | 16.6 µM | 22.3 | 15.2 | Dose-dependent effect | 21 | 39 | Dose-dependent effect | 28.7 | 22 | 47.6 | 17.8 | 16.7 | 26.2 | 27 | 45 | 12.7 | IC50 [3]: 53.2 µM; inhibition [4]: Active
CC(=O)Oc1ccc(C(C)=O)cc1 [4-(ACETATE)ACETOPHENONE] |  | 75.3 | 221 | 39.1 | inactive | 75.5 |  |  | 41 |  |  |  |  | 234 | 233 | 38.9 | 77.3 |  |  |  | inhibition at 500 µM [21]: 30%; Activity (Lolium multiflorum [22]): Active; I50 (Physalis ixocarpa [23]): inactive; inhibition at 500 µM (Lolium multiflorum [24]): 30%; Activity (Lolium multiflorum [25]): Active; Activity (Trifolium pratense [26]): Active; I50 (Physalis ixocarpa [8]): inactive; I50 (Lolium multiflorum [27]): inactive; I50 (Trifolium pratense [28]): inactive; Activity (Lactuca sativa [29]): Active; Activity (Trifolium pratense [30]): Active; Activity (Physalis ixocarpa [31]): Active; I50 (Physalis ixocarpa [20]): inactive; I50 (Lactuca sativa [32]): inactive

Continued, in another order:

IC50 (Spinacia oleracea [12]) [µM] | Compound | GI50 (Lolium multiflorum [1]) [µM] | IC50 (Trifolium pratense [2]) [µM] | IC50 (Lactuca sativa [5]) [µM] | GI50 (Physalis ixocarpa [6]) | IC50 (Lolium multiflorum [7]) [µM] | IC50 (Physalis ixocarpa [8]) [µM] | inhibition (Spinacia oleracea [9]) | GI50 (Lactuca sativa [10]) [µM] | IC50 (Lolium multiflorum [11]) [µM] | inhibition (Spinacia oleracea [12]) | IC50 (Physalis ixocarpa [13]) [µM] | IC50 (Trifolium pratense [14]) [µM] | IC50 (Trifolium pratense [15]) [µM] | GI50 (Trifolium pratense [16]) [µM] | IC50 (Lactuca sativa [17]) [µM] | IC50 (Lolium multiflorum [18]) [µM] | IC50 (Lactuca sativa [19]) [µM] | IC50 (Phaseolus vulgaris) [µM] | IC50 (Physalis ixocarpa [20]) [µM] | also measured
65.7 | COc1ccc(C(C)=O)cc1 [P-METHOXY-ACETOPHENONE] | 18.1 | 126 | 49.5 | 23.5 µM | 18.9 | 20.1 | Dose-dependent effect | 51.2 | 40 | Dose-dependent effect | 54.6 | 57.6 | 120 | 126 | 44.3 | 17.9 | 55.9 | 152 | 20.5 | 
74.5 | CC(=O)c1ccc(O)cc1 [4-HYDROXYACETOPHENONE] | 14.4 | 29.5 | 48.5 | 15 µM | 19 | 10.8 | Dose-dependent effect | 45.3 | 41 | Dose-dependent effect | 52.9 | 53 | 34.4 | 28.5 | 45.5 | 17.1 | 43 | 121 | 10.8 | inhibition [4]: Active

— ChEMBL document CHEMBL3046177, “Plant growth inhibitory activity of p-hydroxyacetophenones and tremetones from Chilean endemic Baccharis species and some analogous: a comparative study” (J Agric Food Chem, 2002)
